Assay outcomes: PubChem, several laboratories
Sampled rows, rich in hits. Any-hit rate of the full collection: about 4.6%.
PolyA inhibitor – polyadenylation inhibitors in yeast reporter cells, primary screen, luminescence, S. cerevisiae | actives 0.02% (n = 300,000) | S. cerevisiae SKY197-pL101 polyadenylation reporter, beta-gal luminescence; efflux-impaired pdr1/pdr3 knockout yeast; score 100 = 6 SD above DMSO | activity score, % at 12 µM;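 active = lowest replicate activity score at least 50, where 100 means six control SD above control mean; inconclusive = lowest score under 50 but half or more replicates reach 50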;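 note: yeast exposed to compound for 9 h at 30 °C; higher score means more reporter readthrough which indicates perturbed polyadenylation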
ALR H2O2 inh – inhibitors of human ALR sulfhydryl oxidase, primary screen, biochemical, H2O2 detection, HRP-luminol luminescence, single point | AID 485317, 2010 | inhibition, % (no concentration beside the values) | actives 3.8% (n = 290,000) | FAD-linked sulfhydryl oxidase ALR (Homo sapiens), P55789 | purified ALR, DTT oxidation;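 active = mean replicate inhibition above about 79%, with every replicate also reaching it, limit read from the data; inconclusive = only one of the two criteria met; inactive = mean below limit and not every replicate reaching it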
Arr AP2 block – inhibitors of beta-arrestin/AP2 binding, primary screen, biochemical, GPCR trafficking, flow cytometry; FITC-arrestin peptide / GST-AP2 beads; AP2 beta2 appendage carries R879A mutation; actives 0.31% (n = 340,000); beta-arrestin 1 C-terminal peptide binding to AP2 beta2-adaptin appendage (human); inhibition, % at 10 µM;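 active = inhibition above a set limit, near 3 SD of compounds lacking own fluorescence, cut at about 54% in these data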
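Test system: GST-tagged AP2 beta2-adaptin appendage (R879A) on 4 µm glutathione beads; also added: fluorescein-tagged arrestin peptide at 50 nM final; timing: 12 min plus 1 h, RT; signal: flow cytometry, FL1 (488/535 nm); read-out: percent drop in bead-associated FITC signal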
Pemphigus Ab inh – inhibitors of pemphigus antibody binding to DSG3, primary screen, biochemical, bead-based, flow cytometry, scFv-GFP. Desmoglein-3 (Homo sapiens), P32926. DSG3-coupled beads, scFv-anti-DSG3-GFP binding; active compounds read low. binding (percent of control), % at 10 µM. actives 0.48% (n = 310,000). AID 588358, 2011;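 active = binding more than 3 SD below its plate's average and above zero; inconclusive = below that plate limit but binding exactly zero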;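 note: hits lower antibody fragment binding to DSG3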
NALP1 inh – NALP1 inflammasome inhibitors in reconstituted yeast, colorimetric, S. cerevisiae, triplicate retest | S. cerevisiae NALP1/ASC/caspase-1 growth, X-gal OD620, 72 h | inhibition, % at 10 µM | actives 0.61% (n = 280,000) | AID 2071, 2009; in the data active = inhibition mostly above about 24%, no sharp cut-off; inactive = mostly below about 32%
NALP3 yeast inh – NALP3 inflammasome inhibitors in reconstituted yeast, primary screen, luminescence, uHTS. Yeast reconstituted NLRP3/ASC/caspase-1, beta-gal luminescence, 24 h. inhibition, % at 10 µM. actives 0.39% (n = 330,000). AID 2825, 2010;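 active = inhibition of 50% or more; inactive = inhibition below 50%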
Of the large screens only hits and unclear results are named; the others gave an inactive call.

Cc1ccc(NC(=O)CN(C)C(=O)C2CSC3(C)CCC(=O)N23)cc1 (stereo not given)	none (no result: PolyA inhibitor, ALR H2O2 inh, Arr AP2 block, NALP1 inh, NALP3 yeast inh)
CC1(CCC(=O)N2CCCC(Nc3ccc(F)cc3)C2)CC1 (stereo not given)	ALR H2O2 inh 98
CCOc1cc(CNCCO)cc(Br)c1OCc1ccc(Cl)cc1	none
CCCCOc1ccc(N2C(=O)C(C)CNC2=S)cc1 (stereo not given)	none (no result: PolyA inhibitor, ALR H2O2 inh, NALP1 inh, NALP3 yeast inh)
COC(=O)NC(NS(=O)(=O)c1ccccc1)(C(=O)OC)C(F)(F)F (stereo not given)	none
CN(C)c1ccc(C(CNC(=O)c2cccs2)N(C)C)cc1 (stereo not given)	none
COc1c(O)cc2oc(-c3ccc(O)cc3)cc(=O)c2c1O	ALR H2O2 inh 93.9
O=c1cc(-c2ccc(O)cc2)oc2c(O)c(O)c(O)c(O)c12	ALR H2O2 inh 86.4, Pemphigus Ab inh 58.2 (no result: PolyA inhibitor)
CC(=O)N1CCN=C1SCc1ccc(Cl)cc1	ALR H2O2 inh 98
Fc1ccc(C2CCCCN2Cc2nc(CC3CC3)no2)cc1 (stereo not given)	none
NC(=O)/C=C\C(=O)Nc1cccc(C(F)(F)F)c1	NALP1 inh 61.3
COC(=O)c1cc(NC(=O)c2ccccc2)c(=O)oc1C/C=N\OCc1ccc(Cl)cc1Cl	NALP1 inh 42
CC1Cc2nc(SCC(=O)N3CCN(c4ccccc4)CC3)n(C)c(=O)c2S1 (stereo not given)	ALR H2O2 inh 98
CC(OC(=O)C1=Cc2ccccc2OC1)C(=O)NCC1CCCO1 (stereo not given)	none (no result: PolyA inhibitor, ALR H2O2 inh, NALP1 inh, NALP3 yeast inh)
CC(SCC(=O)Nc1ccccc1Br)c1nc2ccccc2c(=O)[nH]1 (stereo not given)	none (no result: PolyA inhibitor, NALP1 inh)
OC(CN1C2=NCCCN2c2ccccc21)c1ccc2c(c1)OCO2 (stereo not given)	none
COc1cc(C(=O)OCCCN2CCOCC2)ccc1O	ALR H2O2 inh 99
N=C(N)SCCc1cccc(CCSC(=N)N)c1	ALR H2O2 inh 98 (no result: NALP1 inh)
COc1ccc(-c2nc(CS(=O)CC(=O)NC3CCCC3)c(C)o2)cc1 (stereo not given)	ALR H2O2 inh 98
CCOc1ccc(S(=O)(=O)NCCC(=O)N2CCN(c3ccccc3O)CC2)cc1	ALR H2O2 inh 98 (no result: NALP1 inh)
CCOC(=O)Nc1ccc(OC(=O)Oc2ccc(NC(=O)OCC)cc2)cc1	Pemphigus Ab inh 77.8 (no result: PolyA inhibitor, ALR H2O2 inh, NALP1 inh, NALP3 yeast inh)
Cc1ccccc1-c1nc(CS(=O)CC(=O)NCc2ccccc2)c(C)o1 (stereo not given)	ALR H2O2 inh 98
O=C(OCC(=O)N1CCC(Cc2ccccc2)CC1)c1ccc(O)cc1	none (no result: PolyA inhibitor, ALR H2O2 inh, Arr AP2 block, NALP1 inh, NALP3 yeast inh)
CCCCc1ccc(NC(=O)CSc2nc(=O)n(CCN(CC)CC)c3c2CCCC3)cc1	ALR H2O2 inh 98.1 (no result: NALP1 inh)
OCc1ccc(N=Nc2ccccc2)cc1	none (no result: NALP1 inh)
O=C(O)COc1ccc(/C=N/NC(=O)c2ccc(-c3csc(Nc4ccc(Cl)cc4)n3)cc2)cc1	Pemphigus Ab inh 31 (no result: ALR H2O2 inh, NALP1 inh, NALP3 yeast inh)
Cc1cccc(C(=O)NC(=S)Nc2ccccc2C(=O)O)c1	ALR H2O2 inh 99
Cc1cccc(-c2nc(CS(=O)CC(=O)NC3CCCC(C)C3C)c(C)o2)c1 (stereo not given)	ALR H2O2 inh 99
CCOC(=O)c1c(NC(=O)CN2CCCc3ccccc32)sc(C(C)=O)c1C	none
Cc1cccc(NC(=O)CC(C)(C)C)c1	none
Cc1ccc(-c2nsc(SCC(=O)NCC3CCCO3)n2)cc1 (stereo not given)	none
Cc1ccc(NC(=S)NNC(=O)c2c(Cl)c(C)nn2C)cc1	ALR H2O2 inh 87
O=C(NC(=S)NNC(=O)c1ccccc1O)c1cccc([N+](=O)[O-])c1	none (no result: ALR H2O2 inh)
CCc1cc(=O)oc2cc(OC(C)=O)cc(OC(C)=O)c12	NALP1 inh 27
O=C(CSc1ccc(S(=O)(=O)N2CCCC2)cn1)Nc1ccc([N+](=O)[O-])cc1C(F)(F)F	none (no result: PolyA inhibitor, ALR H2O2 inh, NALP1 inh, NALP3 yeast inh)
